In ChEMBL document CHEMBL2169746, “Design, synthesis, and antitumor evaluation of 2,4,6-triaryl pyridines containing chlorophenyl and phenolic moiety” (Eur J Med Chem, 2012) one finds inhibition and IC50 data, which are given here for 29 compounds.

The target of test [1] is T1, DNA topoisomerase 1 (Homo sapiens) (UniProt P11387).
T1 sequence (whole entry): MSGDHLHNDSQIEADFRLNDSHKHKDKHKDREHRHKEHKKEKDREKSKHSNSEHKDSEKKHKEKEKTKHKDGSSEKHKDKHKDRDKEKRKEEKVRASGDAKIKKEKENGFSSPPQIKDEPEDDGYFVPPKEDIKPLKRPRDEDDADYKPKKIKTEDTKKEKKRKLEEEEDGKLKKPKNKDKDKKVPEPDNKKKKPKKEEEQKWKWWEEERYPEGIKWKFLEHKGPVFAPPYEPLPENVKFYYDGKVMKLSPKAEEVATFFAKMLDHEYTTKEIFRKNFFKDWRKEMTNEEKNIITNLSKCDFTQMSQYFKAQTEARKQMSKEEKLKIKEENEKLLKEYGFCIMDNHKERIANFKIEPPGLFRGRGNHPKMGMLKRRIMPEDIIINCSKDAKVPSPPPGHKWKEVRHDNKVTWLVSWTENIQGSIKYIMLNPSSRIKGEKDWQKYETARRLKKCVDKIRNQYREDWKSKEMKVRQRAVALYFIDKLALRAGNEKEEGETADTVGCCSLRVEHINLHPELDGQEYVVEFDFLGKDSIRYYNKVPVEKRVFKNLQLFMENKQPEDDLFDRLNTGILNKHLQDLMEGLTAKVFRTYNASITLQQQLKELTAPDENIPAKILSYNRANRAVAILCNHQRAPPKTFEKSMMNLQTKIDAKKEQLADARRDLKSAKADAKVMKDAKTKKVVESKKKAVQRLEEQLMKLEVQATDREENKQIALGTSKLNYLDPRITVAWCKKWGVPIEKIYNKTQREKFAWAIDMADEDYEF
The test is described as follows: Inhibition of recombinant human DNA topoisomerase-1-mediated relaxation of supercoiled pBR322 at 100 uM after 30 mins using ethidium bromide staining by agarose gel electrophoresis. The procedure, abridged: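 Compounds from 20 mM DMSO stocks. 100 ng pBR322 plasmid DNA with 1 unit recombinant human topo I, with or without compound, 37 °C for 30 min. Relaxation buffer was 10 mM Tris-HCl pH 7.9, 150 mM NaCl, 0.1% BSA, 1 mM spermidine. Relaxation of supercoiled DNA assessed by gel imaging.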

For test [2], the target named is DNA topoisomerase 2-alpha (Homo sapiens) (UniProt P11388). Kind of test: Inhibition of human DNA topoisomerase-2alpha-mediated relaxation of supercoiled pBR322 at 20 uM after 30 mins using ethidium bromide staining by agarose gel electrophoresis. The procedure, abridged:
(§1)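 200 ng supercoiled pBR322 with 1 unit human topo IIα, with or without compound. Buffer was 10 mM Tris-HCl pH 7.9, 50 mM NaCl, 5 mM MgCl₂, 1 mM EDTA, 1 mM ATP and bovine serum albumin. Incubated 30 min at 30 °C, stopped with EDTA. Products run on 1% agarose gel, 25 V, 4 h, TAE buffer. Compound stocks 20 mM in DMSO.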

The subject of a further test is T47D. Kind of test: Cytotoxicity against human T47D cells after 2 days by cell counting kit-8 analysis. To be noted: 48 h. The class given is functional, cell-based. The procedure, abridged:
(§2)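 Cells grown per supplier's instructions, seeded at 2-4 × 10⁴ cells/well and incubated overnight in medium with 10% FBS at 37 °C, 5% CO₂. On day 2, after 4 h FBS starvation, medium was replaced with medium containing graded compound concentrations. Absorbance read at 450 nm. IC50 from a four-parameter logistic fit. Three independent experiments in triplicate, mean ± S.D.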

A further test deals with HEK293. The test is described as follows: Cytotoxicity against human HEK293 cells after 2 days by cell counting kit-8 analysis. The class given is cell-based. To be noted: HEK293, 48 h. The procedure, abridged:
as §2

Another test has as its system DU-145. The test is described as follows: Cytotoxicity against human DU145 cells after 2 days by cell counting kit-8 analysis. The class given is functional, cell-based. To be noted: DU-145, 48 h. Put shortly:
as §2

The next test has as its system HCT-15. Kind of test: Cytotoxicity against human HCT15 cells after 2 days by cell counting kit-8 analysis. The class given is functional, cell-based. To be noted: HCT-15, 48 h. The procedure, abridged:
as §2

Test [3] concerns the target DNA topoisomerase 2-alpha (Homo sapiens) (UniProt P11388). Kind of test: Inhibition of human DNA topoisomerase-2alpha-mediated relaxation of supercoiled pBR322 at 100 uM after 30 mins using ethidium bromide staining by agarose gel electrophoresis. The procedure, abridged: as §1

Chain of DNA topoisomerase 2-alpha (Homo sapiens) (P11388 whole entry): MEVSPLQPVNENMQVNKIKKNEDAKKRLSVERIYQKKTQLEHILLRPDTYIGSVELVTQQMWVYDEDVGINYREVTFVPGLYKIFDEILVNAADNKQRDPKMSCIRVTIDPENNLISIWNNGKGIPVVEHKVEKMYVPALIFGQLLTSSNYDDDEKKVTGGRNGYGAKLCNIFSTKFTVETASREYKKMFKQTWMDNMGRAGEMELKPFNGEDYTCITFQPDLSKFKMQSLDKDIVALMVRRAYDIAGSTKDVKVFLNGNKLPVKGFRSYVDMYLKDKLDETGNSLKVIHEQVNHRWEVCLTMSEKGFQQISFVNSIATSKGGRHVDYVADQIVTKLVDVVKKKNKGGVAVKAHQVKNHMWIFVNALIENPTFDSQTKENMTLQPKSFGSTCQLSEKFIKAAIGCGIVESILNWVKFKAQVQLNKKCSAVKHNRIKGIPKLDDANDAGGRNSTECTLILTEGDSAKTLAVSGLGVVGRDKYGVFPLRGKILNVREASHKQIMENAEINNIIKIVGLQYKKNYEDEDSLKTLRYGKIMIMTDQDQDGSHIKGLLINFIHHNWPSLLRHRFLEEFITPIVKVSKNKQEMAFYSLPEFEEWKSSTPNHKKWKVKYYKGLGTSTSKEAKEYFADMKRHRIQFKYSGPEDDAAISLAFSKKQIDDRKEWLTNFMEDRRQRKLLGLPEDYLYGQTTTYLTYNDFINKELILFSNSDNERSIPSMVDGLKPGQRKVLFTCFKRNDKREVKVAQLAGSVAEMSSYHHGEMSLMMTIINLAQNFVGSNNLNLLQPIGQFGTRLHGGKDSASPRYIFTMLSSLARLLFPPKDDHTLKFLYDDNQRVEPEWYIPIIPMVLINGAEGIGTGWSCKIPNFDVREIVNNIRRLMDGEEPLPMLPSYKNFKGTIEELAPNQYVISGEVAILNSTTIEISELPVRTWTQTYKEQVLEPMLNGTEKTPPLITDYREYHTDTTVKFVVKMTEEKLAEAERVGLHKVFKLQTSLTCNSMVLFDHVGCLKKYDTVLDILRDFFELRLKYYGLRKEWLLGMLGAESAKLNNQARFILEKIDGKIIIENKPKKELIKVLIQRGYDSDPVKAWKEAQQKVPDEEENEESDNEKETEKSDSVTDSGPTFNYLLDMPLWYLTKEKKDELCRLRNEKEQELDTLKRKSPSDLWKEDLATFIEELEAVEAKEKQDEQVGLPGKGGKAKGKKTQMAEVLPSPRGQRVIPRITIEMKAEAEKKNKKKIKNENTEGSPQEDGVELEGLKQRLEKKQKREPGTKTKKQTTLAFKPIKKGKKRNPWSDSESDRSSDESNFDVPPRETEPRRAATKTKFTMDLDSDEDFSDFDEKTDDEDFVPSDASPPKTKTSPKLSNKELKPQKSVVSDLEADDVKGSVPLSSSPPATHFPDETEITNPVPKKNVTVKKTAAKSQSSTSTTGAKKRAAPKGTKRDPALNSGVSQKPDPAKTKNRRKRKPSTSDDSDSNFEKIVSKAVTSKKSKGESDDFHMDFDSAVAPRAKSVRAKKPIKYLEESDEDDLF

With `Oc1ccc(-c2cc(-c3ccsc3)nc(-c3ccccc3Cl)c2)cc1`, the inhibition in test [1] came out at 4.1%; in test [2] it was 29.2%; in test [3] it was 80.5%. Moreover, the concentration for half-maximal inhibition (IC50) worked out at 6.11 µM in the test with T47D, 5.93 µM with HEK293, 3.89 µM with DU-145 and 5.83 µM with HCT-15.

For the compound `Oc1cccc(-c2cc(-c3cccs3)nc(-c3ccccc3Cl)c2)c1`, the inhibition in test [1] is 2.7%; in test [2] it was 10.7%; in test [3], 78.9%. Moreover, the IC50 with T47D came out at 3.99 µM; with HEK293, 2.6 µM; with DU-145, 1.7 µM; in the test with HCT-15, 2.79 µM.

Take `Oc1ccc(-c2cc(-c3ccccc3)nc(-c3cccc(Cl)c3)c2)cc1`: the inhibition in test [1] was 0%; in test [2], 0.5%; in test [3], 76.8%. Besides, the half-inhibitory concentration (IC50) was 4.79 µM in the test on T47D, 2.82 µM with HEK293, 5.36 µM with DU-145 and 6.1 µM with HCT-15.

As for `Oc1ccc(-c2cc(-c3ccncc3)nc(-c3cccc(Cl)c3)c2)cc1`, the inhibition was 29.2% in test [1] and 0% in test [3].

On to `Oc1ccc(-c2cc(-c3cccnc3)nc(-c3ccccc3Cl)c2)cc1`, for which the inhibition was 0.9% in test [1] and 0% in test [3].

Consider `Oc1ccc(-c2cc(-c3ccc(Cl)cc3)nc(-c3cccnc3)c2)cc1`, for which the results for the inhibition in test [1], in test [2] and in test [3] were 18.8%, 11.9% and 59.1%, respectively. Further, the IC50 stood at 29.3 µM with T47D, 27.4 µM in the test on HEK293, 22.8 µM in the test on DU-145 and 20.7 µM with HCT-15.

As to `Oc1ccc(-c2cc(-c3ccccc3)nc(-c3ccccc3Cl)c2)cc1`, the results for the inhibition in test [1], in test [2] and in test [3] were 13.6%, 5.5% and 77.5%, respectively. Besides, the 50% inhibitory concentration (IC50) in the test on T47D turned out to be 5.46 µM; with HEK293, 3.93 µM; in the test with DU-145 it was 2.8 µM; in the test with HCT-15, 4.99 µM.

With `Oc1cccc(-c2cc(-c3cccnc3)nc(-c3cccc(Cl)c3)c2)c1`, the inhibition in test [1] is 27.6%; in test [3], 0%.

Take `Oc1cccc(-c2cc(-c3ccc(Cl)cc3)nc(-c3cccnc3)c2)c1`: the inhibition in test [1] is 2.8%; in test [2], 10.6%; in test [3], 40.4%. Also, the IC50 in the test with T47D stood at 18.1 µM; in the test on HEK293, 39.5 µM; in the test on DU-145 it was 26.8 µM; in the test on HCT-15 it was 16.8 µM.

On to `Oc1ccc(-c2cc(-c3ccco3)nc(-c3ccccc3Cl)c2)cc1`, for which the inhibition in test [1] turned out to be 3.9%; in test [2] it was 7.7%; in test [3] it was 77.8%. Moreover, the IC50 with T47D amounted to 5.48 µM; in the test with HEK293 it was 4.31 µM; with DU-145 it was 5.3 µM; with HCT-15, 5.46 µM.

With `Oc1cccc(-c2cc(-c3ccccn3)nc(-c3ccccc3Cl)c2)c1`, the inhibition is 0% in test [1] and 19.1% in test [3].

Take `Oc1ccc(-c2cc(-c3ccccn3)nc(-c3ccccc3Cl)c2)cc1`: the inhibition is 5.2% in test [1] and 21.1% in test [3].

Turning to `Oc1cccc(-c2cc(-c3ccco3)nc(-c3ccccc3Cl)c2)c1`, the figures for the inhibition in test [1], in test [2] and in test [3] were 0%, 8.6% and 77.9%, respectively. Further, the 50% inhibitory concentration (IC50) with T47D was 2.01 µM; in the test with HEK293, 1.86 µM; in the test with DU-145 it was 1.63 µM; in the test with HCT-15, 2.23 µM.

In the case of `Oc1cccc(-c2cc(-c3cccc(Cl)c3)nc(-c3cccs3)c2)c1`, the inhibition is 7.6% in test [1], 39% in test [2] and 80.4% in test [3]. Also, the 50% inhibitory concentration (IC50) in the test on T47D was 3.41 µM; in the test on HEK293 it was 3.15 µM; with DU-145, 2.65 µM; with HCT-15, 2.61 µM.

Turning to `Oc1cccc(-c2cc(-c3ccccc3)nc(-c3ccccc3Cl)c2)c1`, the inhibition in test [1] was found to be 3.2%; in test [2] it was 23%; in test [3] it was 83%. Also, the IC50 amounted to 2.92 µM with T47D, 1.76 µM with HEK293, 1.48 µM in the test on DU-145 and 2.93 µM in the test on HCT-15.

Regarding `Oc1cccc(-c2cc(-c3ccc(Cl)cc3)nc(-c3ccsc3)c2)c1`, the inhibition is 11.7% in test [1], 38.3% in test [2] and 71.6% in test [3]. Further, the IC50 in the test on T47D is 11.5 µM; in the test with HEK293 it was 11.2 µM; with DU-145, 11.6 µM; in the test with HCT-15, 8.85 µM.

As to `Oc1cccc(-c2cc(-c3cccnc3)nc(-c3ccccc3Cl)c2)c1`, the inhibition in test [1] and in test [3] was 0% in each case.

In test [2], `COc1cc([C@@H]2c3cc4c(cc3[C@@H](O[C@@H]3O[C@@H]5CO[C@@H](C)O[C@H]5[C@H](O)[C@H]3O)[C@H]3COC(=O)[C@H]23)OCO4)cc(OC)c1O` [ETOPOSIDE] displayed an inhibition of 20%. Also, the IC50 was determined as 2.39 µM with T47D, 1.21 µM in the test with HEK293, 1.21 µM in the test with DU-145 and 1.17 µM in the test with HCT-15.

For `CC[C@@]1(O)C(=O)OCc2c1cc1n(c2=O)Cc2cc3ccccc3nc2-1` [CAMPTOTHECIN], the IC50 in the test with T47D is 1.53 µM; in the test with HEK293, 1.01 µM; with DU-145 it was 1.06 µM; in the test with HCT-15 it was 1.38 µM.

In the case of `Oc1ccc(-c2cc(-c3ccc(Cl)cc3)nc(-c3ccco3)c2)cc1`, the inhibition in test [1] was determined as 15.8%; in test [2], 36.2%; in test [3], 84.1%. The concentration for half-maximal inhibition (IC50) in the test on T47D worked out at 6.26 µM; in the test on HEK293 it was 5.72 µM; in the test on DU-145, 7.28 µM; in the test on HCT-15 it was 7.02 µM.

As to `Oc1cccc(-c2cc(-c3ccccc3)nc(-c3cccc(Cl)c3)c2)c1`, the inhibition in test [1] came to 11.5%; in test [2], 49.1%; in test [3], 81.1%. The half-inhibitory concentration (IC50) was determined as 3.7 µM with T47D, 3.12 µM in the test with HEK293, 2.75 µM in the test on DU-145 and 2.55 µM in the test on HCT-15.

Take `Oc1cccc(-c2cc(-c3ccc(Cl)cc3)nc(-c3ccco3)c2)c1`: the figures for the inhibition in test [1], in test [2] and in test [3] were 27.1%, 16.7% and 63.8%, respectively. The IC50 was 10.5 µM with T47D, 8.19 µM in the test with HEK293, 11.4 µM in the test on DU-145 and 10.2 µM in the test on HCT-15.

On to `Oc1ccc(-c2cc(-c3ccncc3)nc(-c3ccc(Cl)cc3)c2)cc1`, for which the inhibition in test [1] was 5.9%; in test [3], 2.4%.

In the case of `Oc1ccc(-c2cc(-c3cccs3)nc(-c3ccccc3Cl)c2)cc1`, the values for the inhibition in test [1], in test [2] and in test [3] were 2.2%, 8.2% and 78.3%, respectively. The IC50 is 5.87 µM in the test with T47D, 5.22 µM in the test with HEK293, 4.19 µM in the test with DU-145 and 5.43 µM with HCT-15.

For `Oc1cccc(-c2cc(-c3ccncc3)nc(-c3cccc(Cl)c3)c2)c1`, the inhibition in test [1] was 0%; in test [3], 13.9%.

On to `Oc1ccc(-c2cc(-c3ccncc3)nc(-c3ccccc3Cl)c2)cc1`, for which the inhibition in test [1] was determined as 9.9%; in test [3], 0%.

Take `COc1cccc2c1C(=O)c1c(O)c3c(c(O)c1C2=O)C[C@@](O)(C(=O)CO)C[C@@H]3O[C@H]1C[C@H](N)[C@H](O)[C@H](C)O1` [DOXORUBICIN]: the concentration for half-maximal inhibition (IC50) was 1.05 µM in the test on T47D, 1.34 µM in the test with HEK293, 1.1 µM with DU-145 and 1.03 µM with HCT-15.

In the case of `Oc1cccc(-c2cc(-c3ccncc3)nc(-c3ccccc3Cl)c2)c1`, the figures for the inhibition in test [1] and in test [3] were 0% and 0.7%, respectively.

`Oc1cccc(-c2cc(-c3cccc(Cl)c3)nc(-c3ccccn3)c2)c1`: the results for the inhibition in test [1] and in test [3] were 0.4% and 2.4%, respectively.
